# Published values gathered from unrelated publications.
# Compare with care: the assays were run in different laboratories.
# Target: Serine/threonine-protein kinase PAK 1 (PAK1, Homo sapiens, UniProt Q13153)
SMILES,read-out,mode,technique,tested at,measurement,result
CC#CC(=O)N1CCC[C@H]1c1nc(-c2ccc(C(=O)Nc3ccccn3)cc2)c2c(N)nccn12,enzyme activity,inhibitor,,1 µM,inhibition,1%
N#Cc1ccc(NC(=O)Nc2ccccc2)cc1,cell-free assay,,competition with immobilised ligand,25 µM,remaining binding,92%
C[C@H]1CC[C@H](n2c3cnccc3c3cnc(Nc4ccc5c(n4)CCN(C(=O)CO)C5)nc32)CC1,cell-free assay,,,1 µM,remaining signal,100%
CCCCC(=O)Nc1ccc(-c2ccc3ncn(CCC)c(=O)c3c2)cn1,binding,,competition with immobilised ligand,0.5 µM,remaining binding,97%
COc1ccc2[nH]c3c4[nH]c5ccc(OC)cc5c4c4c(c3c2c1)C(=O)NC4=O,binding,,,1 µM,remaining binding,70%
C=CC(=O)N1CCC([C@@H]2CCNc3c(C(N)=O)c(-c4ccc(Oc5ccccc5)cc4)nn32)CC1,enzyme activity,inhibitor,,1 µM,inhibition,9%
C1=C/COCc2cc(ccc2OCCN2CCCC2)Nc2nccc(n2)-c2cccc(c2)COC/1,binding,,,0.1 µM,remaining binding,100%
COc1ccc2oc(-c3ccc4nc(N)oc4c3)c/c(=N\c3ccccc3NC(=O)CCN)c2c1,binding,,,1 µM,remaining binding,104%
